Assay results from different studies.
Each line is one published result; the experiments were not run side by side.
Target: cGMP-dependent protein kinase 2 (PRKG2, Homo sapiens, UniProt Q13237)
One construct used (Q13237 1-762): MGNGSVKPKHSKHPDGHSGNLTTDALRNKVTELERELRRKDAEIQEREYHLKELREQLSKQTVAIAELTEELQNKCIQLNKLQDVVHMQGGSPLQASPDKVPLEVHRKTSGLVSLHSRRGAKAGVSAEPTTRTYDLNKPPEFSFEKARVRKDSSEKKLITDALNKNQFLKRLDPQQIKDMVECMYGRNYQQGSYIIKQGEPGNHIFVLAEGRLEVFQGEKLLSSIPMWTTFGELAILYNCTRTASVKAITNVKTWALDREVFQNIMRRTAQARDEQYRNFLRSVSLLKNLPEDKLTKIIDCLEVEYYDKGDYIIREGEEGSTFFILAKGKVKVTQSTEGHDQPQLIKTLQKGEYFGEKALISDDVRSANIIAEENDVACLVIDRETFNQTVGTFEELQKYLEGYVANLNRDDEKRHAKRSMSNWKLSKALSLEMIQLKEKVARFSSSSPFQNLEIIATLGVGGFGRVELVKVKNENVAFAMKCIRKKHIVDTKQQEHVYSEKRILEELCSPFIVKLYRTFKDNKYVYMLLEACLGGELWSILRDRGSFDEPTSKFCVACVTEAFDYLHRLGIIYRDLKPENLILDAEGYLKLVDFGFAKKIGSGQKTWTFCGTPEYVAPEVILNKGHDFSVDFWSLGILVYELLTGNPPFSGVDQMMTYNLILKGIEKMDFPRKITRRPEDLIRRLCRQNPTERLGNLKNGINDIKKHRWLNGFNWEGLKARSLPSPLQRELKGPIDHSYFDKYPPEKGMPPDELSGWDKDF

Structure (SMILES) | read-out | mode | technique | tested at | quantity | value
CC(C)(O)[C@H]1CC[C@H](Nc2ccc3ncc(-c4cccc(C(F)(F)F)c4)n3n2)CC1 | enzyme activity | inhibitor |  | 1 µM | remaining activity | 93.7%
CO[C@H]1CC[C@H](CNc2ccc(S(=O)(=O)NC(=O)c3ccc(N4CCN(CC5=C(c6ccc(Cl)cc6)CC(C)(C)CC5)CC4)cc3Oc3cnc4[nH]ccc4c3)cc2[N+](=O)[O-])CC1 | cell-free assay |  | competition with immobilised ligand | 1 µM | remaining binding | 90%
COc1cc(Cl)c(C(=O)N[C@@H](CN[C@H]2CC[C@@H](N)CC2)Cc2ccc(C#N)cc2)cc1-c1ccc(CN[C@H](C)c2ccc(C)cc2)o1 | enzyme activity | inhibitor |  | 1 µM | remaining activity | 98%
Cn1cncc1C1=CN(c2ncnc3[nH]cnc23)CCS1 | enzyme activity | inhibitor | radiometric | 2 µM | inhibition | 99.4%
C[C@H](c1cccc(C#N)c1)n1cc(Cl)cc(C(N)=O)c1=N | cell-free assay |  | competition with immobilised ligand | 1 µM | remaining binding | 97%
CN(C)C1CCN(CC#Cc2nn(C3CCCC3)c3nc(NCc4ccccc4)ncc23)C1 (stereo not drawn) | enzyme activity | inhibitor | FRET | 1 µM | inhibition | 6%
O=C(NCCCC1CCCCC1)c1ccc(CNC(=O)c2cnn(-c3ccccc3)c2C(F)(F)F)cc1 | cell-free assay |  | competition with immobilised ligand | 0.1 µM | remaining binding | 89%
CC(C)(C)c1nc2c(s1)c1nc(N)ncc1c1ccc(NS(=O)(=O)c3c(F)cccc3F)c(F)c12 | enzyme activity | inhibitor | radiometric | 1 µM | remaining activity | 102%
COc1cc2ncnc(Nc3ccc(Oc4ccccc4)cc3C)c2cc1OC | enzyme activity | inhibitor |  | 1 µM | inhibition | 3%
O=C1Nc2ccc(Cl)cc2C1=Cc1cc(Cl)c(O)c(Cl)c1 | cell-free assay |  |  | 0.5 µM | remaining signal | 97%
CN1CC(Oc2cnc(C#N)cc2-c2ccn3nc(NC(=O)C4CC4)cc3c2)C1 | enzyme activity | inhibitor |  | 1 µM | inhibition | 1%
O=C(Nc1cnn(-c2csc(C(=O)NC3COC3)c2)c1)Nc1ccccc1Cl | enzyme activity | inhibitor |  | 5 µM | remaining activity | 101%
CN([C@@H]1CCc2c(CC(=O)O)c3ccccc3n2C1)S(=O)(=O)c1ccc(F)cc1 | cell-free assay |  | competition with immobilised ligand | 1 µM | remaining binding | 100%
Cc1ccc(NC(=O)c2ccc(CN3CCN(C)CC3)cc2)cc1Nc1nc(-c2cccnc2)cs1 | cell-free assay |  |  | 0.5 µM | remaining signal | 95.4%
Cc1cc(-n2nc(Cc3cc(F)cc(C(F)(F)F)c3)nc2C)ccc1C(N)=O | cell-free assay |  | competition with immobilised ligand | 1 µM | remaining binding | 86%
O=C1NC(=O)c2cc(Nc3ccc(F)cc3)c(Nc3ccc(F)cc3)cc21 | cell-free assay |  |  | 0.5 µM | remaining signal | 83.3%
Cn1cnc(Br)c1C1=CN(c2ncnc3[nH]cnc23)CCS1 | enzyme activity | inhibitor | radiometric | 50 nM | inhibition | 43.1%
CC1=C(C#N)[C@@H](c2ccc3[nH]nc(C)c3c2)C(C#N)=C(c2ccc(Cl)cc2)N1 | cell-free assay |  | competition with immobilised ligand | 1 µM | remaining binding | 100%
